Assay results from ChEMBL document CHEMBL4428038, “Overcoming chloroquine resistance in malaria: Design, synthesis and structure-activity relationships of novel chemoreversal agents” (Eur J Med Chem, 2016).
The source made the active and inactive calls. The rule behind the calls is not given here.

Assays:
[1] = Cytotoxicity against human AC10 cells assessed as reduction in cell viability by CellTiter-Glo assay; format: cell-based
Summary of the method: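 For TAMH (hepatocyte line) and AC10 (cardiomyocyte line), viability was read by ATP luminescence (CellTiter-Glo), and the value reported is IC50.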

[2] = Inhibition of CRT CVIET haplotype mutant in chloroquine-resistant Plasmodium falciparum K1 isolate MRA-159 assessed as reversal of chloroquine resistance by measuring reduction in chloroquine IC50 relative to chloroquine alone
Summary of the method: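 Chloroquine IC50 was determined in the presence of a fixed 500 nM chemoreversal agent, against chloroquine alone. The RMI is the ratio of chloroquine IC50 with agent to chloroquine IC50 alone. Mean of n = 3; two-tailed t test versus chloroquine without agent.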

[3] = tested on: Plasmodium falciparum; experiment: Intrinsic antimalarial activity against chloroquine/artemisinin-resistant Plasmodium falciparum ARS272 harboring CRT K76T mutant assessed as reduction in parasite viability at 500 nM; format: functional, organism-based
[4] = tested on: Plasmodium falciparum; experiment: Intrinsic antimalarial activity against chloroquine-sensitive Plasmodium falciparum 3D7 isolate MRA-102 assessed as reduction in parasite viability at 500 nM; format: functional, organism-based
[5] = Permeability of compound incubated for 16 hrs at pH 7.4 by PAMPA; format: ADME; details: read-out: Peff
[6] = tested on: Plasmodium falciparum; experiment: Intrinsic antimalarial activity against intermediate chloroquine-resistant Plasmodium falciparum 7G8 isolate MRA-154 harboring CRT SVMNT haplotype mutant assessed as reduction in parasite viability at 500 nM; format: functional, organism-based
[7] = tested on: T1, Chloroquine resistance transporter (Plasmodium falciparum), Q9N623 [K76T]; experiment: Inhibition of CRT K76T mutant in chloroquine/artemisinin-resistant Plasmodium falciparum ARS272 assessed as reversal of chloroquine resistance by measuring reduction in chloroquine IC50 at 500 nM relative to chloroquine alone
T1 sequence (whole entry): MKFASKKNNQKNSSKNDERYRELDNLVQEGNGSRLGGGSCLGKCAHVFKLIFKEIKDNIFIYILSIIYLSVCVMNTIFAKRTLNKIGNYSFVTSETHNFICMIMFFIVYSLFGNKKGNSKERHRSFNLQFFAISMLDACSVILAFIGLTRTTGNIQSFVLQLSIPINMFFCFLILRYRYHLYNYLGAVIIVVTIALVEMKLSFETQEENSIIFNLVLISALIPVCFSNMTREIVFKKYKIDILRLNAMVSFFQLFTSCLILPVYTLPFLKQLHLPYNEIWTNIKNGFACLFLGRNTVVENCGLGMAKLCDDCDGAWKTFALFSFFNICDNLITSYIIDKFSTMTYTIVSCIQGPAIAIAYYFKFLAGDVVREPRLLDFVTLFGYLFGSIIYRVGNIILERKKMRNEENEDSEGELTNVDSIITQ

[8] = Resistance index, ratio of chloroquine IC50 for intermediate chloroquine-resistant Plasmodium falciparum 7G8 isolate MRA-154 CRT SVMNT haplotype mutant to chloroquine IC50 for chloroquine-sensitive Plasmodium falciparum 3D7 isolate MRA-102 at 500 nM
Summary of the method: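 Chloroquine IC50 was measured with the chemoreversal agent fixed at 500 nM in K1 or 7G8 and in sensitive 3D7 (means, n = 3). The resistance ratio is the chloroquine IC50 in K1 or 7G8 divided by the chloroquine IC50 in 3D7.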

[9] = tested on: Plasmodium falciparum; experiment: Potentiation of chloroquine-induced antimalarial activity against chloroquine-sensitive Plasmodium falciparum 3D7 isolate MRA-102 assessed as concentration required for 50% reduction in chloroquine IC50 at 500 nM relative to chloroquine alone; format: functional, organism-based
[10] = tested on: Plasmodium falciparum; experiment: Potentiation of chloroquine-induced antimalarial activity against chloroquine-sensitive Plasmodium falciparum 3D7 isolate MRA-102 assessed as reduction in chloroquine IC50 at 500 nM relative to chloroquine alone; format: functional
[11] = tested on: T1, Chloroquine resistance transporter (Plasmodium falciparum), Q9N623 [K76T]; experiment: Inhibition of CRT K76T mutant in chloroquine/artemisinin-resistant Plasmodium falciparum ARS233 assessed as reversal of chloroquine resistance by measuring reduction in chloroquine IC50 at 500 nM relative to chloroquine alone

## c1ccc(CN[C@@H]2C3CCN(CC3)[C@@H]2Cc2ccccc2)cc1 (relative stereo)
[1]
  IC50: 71.5 µM
[2]
  EC50: 0.17 µM
[3]
  Activity: inactive
[4]
  Activity: inactive
[5]
  Papp at 16 h: 14.5 ×10⁻⁶ cm/s
[6]
  Activity: inactive
[7]
  Ratio IC50: 0.43
[8]
  Ratio IC50: 3.9
[9]
  Activity: inactive
[10]
  Ratio IC50: 1.26
[11]
  Ratio IC50: 0.43
